From ChEMBL document CHEMBL1151774, “Synthesis and biological evaluation of new N-linked 5-triazolylmethyl oxazolidinones” (Eur J Med Chem, 2008)
Values after ≈ are worked out from the molar mass of the structure shown.

Columns and labels:
Staphylococcus aureus [1] = test: Antimicrobial activity against Staphylococcus aureus ATCC 29213 after 16 to 18 hrs by agar dilution method; type: functional
[2] = Tmax in Sprague-Dawley rat at 50 mg/kg, po; type: ADME, organism-based; design: dose 50 mg/kg, route oral; settings: in vivo
In short: (§1)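 Single dose given orally (10 or 50 mg/kg) or intravenously (10 mg/kg). Serial 300 µL blood samples were taken from the retrobulbar vein. Plasma was quantified by LC-MS. Parameters came from mean plasma concentration by non-compartmental analysis. F is absolute oral bioavailability, assuming linear pharmacokinetics.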

[3] = Clearance in Sprague-Dawley rat at 10 mg/kg, iv; type: ADME, organism-based; design: dose 10 mg/kg, route intravenous; settings: in vivo; in short: as §1
[4] = AUC (0 to infinity) in Sprague-Dawley rat at 10 mg/kg, iv; type: ADME, organism-based; design: time infinity, dose 10 mg/kg, route intravenous; settings: plasma; in short: as §1
[5] = Clearance in Sprague-Dawley rat at 50 mg/kg, po; type: ADME, organism-based; design: dose 50 mg/kg, route oral; settings: in vivo; in short: as §1
Staphylococcus aureus [6] = test: Antimicrobial activity against methicillin-resistant Staphylococcus aureus 05-2 infected in po dosed KunMing SPF mouse; type: functional
In short: (§2)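 Mice given a lethal systemic infection by intraperitoneal injection of the MLD inoculum of MRSA 05-2. Compound dosed orally or by i.v. injection in 0.9% NaCl immediately and 4 h post-infection. ED50 (dose curing 50% of infected mice) calculated by the Bliss method on day 7 post-infection, with 95% confidence ranges.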

[7] = AUC (0 to infinity) in Sprague-Dawley rat at 10 mg/kg, po; type: ADME, organism-based, Plasma; design: time infinity, dose 10 mg/kg, route oral; settings: Sprague-Dawley, plasma; in short: as §1
Staphylococcus aureus [8] = test: Antimicrobial activity against methicillin-resistant Staphylococcus aureus after 16 to 18 hrs by agar dilution method; type: functional
Staphylococcus aureus [9] = test: Antimicrobial activity against methicillin-resistant Staphylococcus aureus 05-2 infected in iv dosed KunMing SPF mouse; type: functional; in short: as §2
[10] = Elimination half life in Sprague-Dawley rat at 50 mg/kg, po; type: ADME, organism-based; design: dose 50 mg/kg, route oral; settings: in vivo, read-out: beta t1/2 (converted); in short: as §1
[11] = AUC (0 to infinity) in Sprague-Dawley rat at 50 mg/kg, po; type: ADME, organism-based, Plasma; design: time infinity, dose 50 mg/kg, route oral; settings: Sprague-Dawley, plasma; in short: as §1
Staphylococcus aureus [12] = test: Antimicrobial activity against methicillin-susceptible Staphylococcus aureus after 16 to 18 hrs by agar dilution method; type: functional
[13] = Cmax in Sprague-Dawley rat at 50 mg/kg, po; type: ADME, organism-based; design: dose 50 mg/kg, route oral; settings: in vivo; in short: as §1
Enterococcus faecalis = test: Antimicrobial activity against Enterococcus faecalis after 16 to 18 hrs by agar dilution method; type: functional
[14] = Oral bioavailability in Sprague-Dawley rat at 10 mg/kg; type: ADME, organism-based; settings: in vivo; in short: as §1
Streptococcus pneumoniae = test: Antimicrobial activity against sStreptococcus pneumoniae after 16 to 18 hrs by agar dilution method; type: functional
[15] = Elimination half life in Sprague-Dawley rat at 10 mg/kg, iv; type: ADME, organism-based; design: dose 10 mg/kg, route intravenous; settings: in vivo, read-out: beta t1/2 (converted); in short: as §1
[16] = Cmax in Sprague-Dawley rat at 10 mg/kg, po; type: ADME, organism-based; design: dose 10 mg/kg, route oral; settings: in vivo; in short: as §1
[17] = Tmax in Sprague-Dawley rat at 10 mg/kg, po; type: ADME, organism-based; design: dose 10 mg/kg, route oral; settings: in vivo; in short: as §1
[18] = Clearance in Sprague-Dawley rat at 10 mg/kg, po; type: ADME, organism-based; design: dose 10 mg/kg, route oral; settings: in vivo; in short: as §1
[19] = Elimination half life in Sprague-Dawley rat at 10 mg/kg, po; type: ADME, organism-based; design: dose 10 mg/kg, route oral; settings: in vivo, read-out: beta t1/2 (converted); in short: as §1
Staphylococcus aureus [20] = test: Antimicrobial activity against methicillin-resistant Staphylococcus aureus 05-2 infected in sc dosed KunMing SPF mouse; type: functional

Row | SMILES | MIC (Staphylococcus aureus [1]) | ED50 (Staphylococcus aureus [6]) | MIC (Staphylococcus aureus [8]) | ED50 (Staphylococcus aureus [9]) | MIC (Staphylococcus aureus [12]) | MIC (Enterococcus faecalis) | MIC (Streptococcus pneumoniae) | also measured
1 | O=C1O[C@@H](Cn2ccnn2)CN1c1ccc(N2CCN(Cc3ccoc3)CC2)c(F)c1 | 0.008 µg/mL (≈ 0.0188 µM) | 7.47 mg/kg | 0.03 µg/mL (≈ 0.0703 µM) | 6.99 mg/kg | 0.008 µg/mL (≈ 0.0188 µM) | 0.5 µg/mL (≈ 1.17 µM) | 0.03 µg/mL (≈ 0.0703 µM) | Tmax [2]: 1.9 h; clearance [3]: 6.98 mL/min/kg; AUC(0-inf) [4]: 26200 ng·h/mL; CL/F [5]: 8.86 mL/min/kg; AUC(0-inf) [7]: 16400 ng·h/mL; half-life [10]: 8.6 h; AUC(0-inf) [11]: 85800 ng·h/mL; Cmax [13]: 10700 ng/mL; bioavailability [14]: 62.7%; half-life [15]: 2.95 h; Cmax [16]: 3040 ng/mL; Tmax [17]: 0.88 h; CL/F [18]: 10.5 mL/min/kg; half-life [19]: 2.76 h
2 | O=C1O[C@@H](Cn2ccnn2)CN1c1ccc(N2CCN(Cc3cccc([N+](=O)[O-])c3)CC2)c(F)c1 | 0.03 µg/mL (≈ 0.0623 µM) | 7.87 mg/kg | 0.5 µg/mL (≈ 1.04 µM) | 11.2 mg/kg | 0.06 µg/mL (≈ 0.125 µM) | 0.5 µg/mL (≈ 1.04 µM) | 0.5 µg/mL (≈ 1.04 µM) | Tmax [2]: 2.3 h; clearance [3]: 6.98 mL/min/kg; AUC(0-inf) [4]: 26200 ng·h/mL; CL/F [5]: 11.3 mL/min/kg; AUC(0-inf) [7]: 16100 ng·h/mL; half-life [10]: 5.34 h; AUC(0-inf) [11]: 74500 ng·h/mL; Cmax [13]: 10800 ng/mL; bioavailability [14]: 61.5%; half-life [15]: 2.95 h; Cmax [16]: 3240 ng/mL; Tmax [17]: 1.4 h; CL/F [18]: 11.7 mL/min/kg; half-life [19]: 2.36 h
3 | O=C1O[C@@H](Cn2ccnn2)CN1c1ccc(N2CCN(Cc3ccc([N+](=O)[O-])cc3)CC2)c(F)c1 | 0.5 µg/mL (≈ 1.04 µM) |  | > 8 µg/mL |  | 0.5 µg/mL (≈ 1.04 µM) | 8 µg/mL (≈ 16.6 µM) | 4 µg/mL (≈ 8.31 µM) | 
4 | Nc1ccccc1CN1CCN(c2ccc(N3C[C@H](Cn4ccnn4)OC3=O)cc2F)CC1 | 0.125 µg/mL (≈ 0.277 µM) |  | 0.5 µg/mL (≈ 1.11 µM) |  | 0.125 µg/mL (≈ 0.277 µM) | 1 µg/mL (≈ 2.21 µM) | 0.5 µg/mL (≈ 1.11 µM) | 
5 | Cc1ccc(CN2CCN(c3ccc(N4C[C@H](Cn5ccnn5)OC4=O)cc3F)CC2)s1 | 0.125 µg/mL (≈ 0.274 µM) |  | 4 µg/mL (≈ 8.76 µM) |  | 0.06 µg/mL (≈ 0.131 µM) | 4 µg/mL (≈ 8.76 µM) | 2 µg/mL (≈ 4.38 µM) | 
6 | Nc1ccc(CN2CCN(c3ccc(N4C[C@H](Cn5ccnn5)OC4=O)cc3F)CC2)cc1 | 0.125 µg/mL (≈ 0.277 µM) | 14.5 mg/kg | 0.5 µg/mL (≈ 1.11 µM) | 6.73 mg/kg | 0.06 µg/mL (≈ 0.133 µM) | 0.25 µg/mL (≈ 0.554 µM) | 0.5 µg/mL (≈ 1.11 µM) | Tmax [2]: 1 h; clearance [3]: 23.9 mL/min/kg; AUC(0-inf) [4]: 7080 ng·h/mL; CL/F [5]: 49 mL/min/kg; AUC(0-inf) [7]: 3100 ng·h/mL; half-life [10]: 4.67 h; AUC(0-inf) [11]: 18100 ng·h/mL; Cmax [13]: 2320 ng/mL; bioavailability [14]: 43.8%; half-life [15]: 3.52 h; Cmax [16]: 1200 ng/mL; Tmax [17]: 0.75 h; CL/F [18]: 54.4 mL/min/kg; half-life [19]: 3.4 h
7 | CN[C@H](CC(C)C)C(=O)N[C@H]1C(=O)N[C@@H](CC(N)=O)C(=O)N[C@H]2C(=O)N[C@H]3C(=O)N[C@H](C(=O)N[C@H](C(=O)O)c4cc(O)cc(O)c4-c4cc3ccc4O)[C@H](O)c3ccc(c(Cl)c3)Oc3cc2cc(c3O[C@@H]2O[C@H](CO)[C@@H](O)[C@H](O)[C@H]2O[C@H]2C[C@](C)(N)[C@H](O)[C@H](C)O2)Oc2ccc(cc2Cl)[C@H]1O [VANCOMYCIN] | 0.125 µg/mL (≈ 0.0863 µM) |  |  | 6.54 mg/kg | 0.125 µg/mL (≈ 0.0863 µM) | 1 µg/mL (≈ 0.69 µM) | 1 µg/mL (≈ 0.69 µM) | ED50 (Staphylococcus aureus [20]): 6 mg/kg
8 | O=C1O[C@@H](Cn2ccnn2)CN1c1ccc(N2CCN(Cc3ccco3)CC2)c(F)c1 | 0.06 µg/mL (≈ 0.141 µM) | 12.3 mg/kg | 0.5 µg/mL (≈ 1.17 µM) | 12 mg/kg | 0.06 µg/mL (≈ 0.141 µM) | 0.5 µg/mL (≈ 1.17 µM) | 0.5 µg/mL (≈ 1.17 µM) | 
9 | O=C1O[C@@H](Cn2ccnn2)CN1c1ccc(N2CCN(Cc3ccccn3)CC2)c(F)c1 | 0.125 µg/mL (≈ 0.286 µM) |  | 0.5 µg/mL (≈ 1.14 µM) |  | 0.125 µg/mL (≈ 0.286 µM) | 0.5 µg/mL (≈ 1.14 µM) | 0.5 µg/mL (≈ 1.14 µM) | 
10 | O=C1O[C@@H](Cn2ccnn2)CN1c1ccc(N2CCN(Cc3cccnc3)CC2)c(F)c1 | 0.125 µg/mL (≈ 0.286 µM) |  | 1 µg/mL (≈ 2.29 µM) |  | 0.125 µg/mL (≈ 0.286 µM) | 1 µg/mL (≈ 2.29 µM) | 1 µg/mL (≈ 2.29 µM) | 
11 | O=C1O[C@@H](Cn2ccnn2)CN1c1ccc(N2CCN(Cc3ccsc3)CC2)c(F)c1 | 0.06 µg/mL (≈ 0.136 µM) |  | 1 µg/mL (≈ 2.26 µM) |  | 0.06 µg/mL (≈ 0.136 µM) | 1 µg/mL (≈ 2.26 µM) | 0.5 µg/mL (≈ 1.13 µM) | 
12 | O=C1O[C@@H](Cn2ccnn2)CN1c1ccc(N2CCN(Cc3ccccc3[N+](=O)[O-])CC2)c(F)c1 | 0.125 µg/mL (≈ 0.26 µM) |  | 1 µg/mL (≈ 2.08 µM) |  | 0.125 µg/mL (≈ 0.26 µM) | > 2 µg/mL | 1 µg/mL (≈ 2.08 µM) | 
